In ChEMBL document CHEMBL1781938, “New 3-, 8-disubstituted pyrazolo[5,1-c][1,2,4]benzotriazines useful for studying the interaction with the HBp-3 area (hydrogen bond point area) in the benzodiazepine site on the γ-aminobutyric acid type A (GABAA) receptor” (Bioorg Med Chem, 2011):

Key:
[1] = Displacement of [3H]Ro151788 from bovine GABA-A receptor; set-up: species or system Bos taurus
Outline: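 Competition binding against [3H]flumazenil (Ro 15-1788) at the benzodiazepine site, using bovine cerebral cortex membranes diluted in 50 mM Tris–citrate pH 7.4. Protein was measured by the Lowry method. Each compound was run at six or more concentrations. Ki was derived only for compounds giving more than 80% inhibition of specific binding at 10 µM.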

Bos taurus = species on record: Bos taurus; assay: Displacement of [3H]Ro151788 from bovine GABA-A receptor at 10 uM
Outline: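 Bovine cerebral cortex membranes diluted in 50 mM Tris–citrate buffer pH 7.4, with protein measured by Lowry. Specific binding of [3H]flumazenil (Ro 15-1788) was read as percent inhibition with test compound at a fixed 10 µM. Compounds inhibiting by more than 80% went on to Ki determination.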

| SMILES | Ki [1] [nM] | Activity (Bos taurus) [%] |
| --- | --- | --- |
| COc1ccc(-c2ccc3c(c2)n2ncc(C(=O)OCc4cccs4)c2n[n+]3[O-])cc1 | 29.4 | > 80 |
| [O-][n+]1nc2c(-c3ccsc3)cnn2c2cc(-c3ccccc3)ccc21 | 642 | > 80 |
| [O-][n+]1nc2c(-c3ccsc3)cnn2c2cc(-c3ccsc3)ccc21 | 357 | > 80 |
| COC(=O)c1cnn2c1n[n+]([O-])c1ccc(-c3ccc[nH]3)cc12 | 14.9 | > 80 |
| [O-][n+]1nc2c(I)cnn2c2cc(-c3ccco3)ccc21 | 190 | > 80 |
| COc1ccc(-c2ccc3c(c2)n2ncc(I)c2n[n+]3[O-])cc1 | 241 | > 80 |
| O=C(OCc1cccs1)c1cnn2c1n[n+]([O-])c1ccc(-c3ccco3)cc12 | 54.8 | > 80 |
| [O-][n+]1nc2c(I)cnn2c2cc(-c3ccncc3)ccc21 | 2380 | > 80 |
| [O-][n+]1nc2c(I)cnn2c2cc(-c3ccccc3O)ccc21 | 2480 | > 80 |
| [O-][n+]1nc2c(I)cnn2c2cc(-c3ccc[nH]3)ccc21 | 25 | > 80 |
| COc1ccc(-c2ccc3c(c2)n2ncc(-c4ccsc4)c2n[n+]3[O-])cc1 | 817 | > 80 |
| COc1ccccc1-c1ccc2c(c1)n1ncc(I)c1n[n+]2[O-] | 305 | > 80 |
| O=C(c1ccco1)c1cnn2c1n[n+]([O-])c1ccc(-c3ccc[nH]3)cc12 | 63 | > 80 |
| [O-][n+]1nc2c(I)cnn2c2cc(-c3ccsc3)ccc21 | 56 | > 80 |
| O=C(c1ccco1)c1cnn2c1n[n+]([O-])c1ccc(-c3ccco3)cc12 | 857 | > 80 |
| [O-][n+]1nc2c(-c3ccsc3)cnn2c2cc(-c3ccco3)ccc21 | 209 | > 80 |
| [O-][n+]1nc2c(-c3ccco3)cnn2c2cc(-c3ccsc3)ccc21 | 26.9 | > 80 |
| [O-][n+]1nc2c(-c3ccc[nH]3)cnn2c2cc(-c3ccsc3)ccc21 | 48.3 | > 80 |
| [O-][n+]1nc2c(-c3ccsc3)cnn2c2cc(-c3ccc[nH]3)ccc21 | 19.4 | > 80 |
| COc1ccc(-c2ccc3c(c2)n2ncc(C(=O)c4ccco4)c2n[n+]3[O-])cc1 | 239 | > 80 |
| [O-][n+]1nc2c(-c3ccsc3)cnn2c2cc(-c3cccs3)ccc21 | 370 | > 80 |
| CC(C)(C)OC(=O)n1cccc1-c1ccc2c(c1)n1ncc(C(=O)OCc3cccs3)c1n[n+]2[O-] | 395 | > 80 |
| [O-][n+]1nc2c(I)cnn2c2cc(-c3cccs3)ccc21 | 202 | > 80 |
